Screening data: PubChem, several laboratories
Hits are enriched below; roughly 4.5% of the tested compounds scored in any of these assays.
M18AAP inhibitor – PfM18AAP inhibitors, malaria aminopeptidase, primary screen, biochemical, QFRET, recombinant enzyme; M18 aspartyl aminopeptidase (Plasmodium falciparum 3D7); H-Glu-NHMec fluorogenic cleavage; inhibition, % at 7.35 µM; 290,000 tested, 1.2% active; AID 1822, 2009;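 active means inhibition above the campaign mean inhibition over all tested compounds plus 3 SD, cut at about 28% in these data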
CHOP UPR activ – activators of apoptotic CHOP UPR arm, primary screen, cell-based, CHO-CHOP luciferase reporter, luminescence, uHTS. 330,000 tested, 0.34% active. activation, % at 10 µM. AID 449763, 2010. UPR activation; percent of tunicamycin response over DMSO baseline;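 active means at 10 µM dose, activation of 40% or more, normalized to positive control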
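Test system: CHO CHOP reporter cells. Input: 500 CHO-CHOP cells per well. Medium: F12 with 10% FBS. Technique: luciferase luminescence. Measure: percent activation relative to tunicamycin control. Dosing: 10 µM compound, 0.5% DMSO. Timing: 16-18 h cell attachment, then 6 h compound exposure, 37 °C.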
CHOP inh – inhibitors of CHOP promoter induction, primary screen, cell-based, unfolded protein response, luciferase reporter. inhibition, % at 10 µM. CHO-K1 CHOP-promoter luciferase, tunicamycin-induced, 15-18 h. 220,000 tested, 3.8% active;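 active means compounds that reduced the stress-induced luciferase reporter signal by more than about 70% of percent inhibition, limit read from the data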
NS3 helicase inh – inhibitors of HCV NS3 helicase, primary screen, biochemical, Cy5 molecular beacon fluorescence | Hepatitis C virus NS3 helicase | NS3 helicase DNA unwinding | inhibition, % at 10.9 µM | 290,000 tested, 0.56% active;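 active means inhibition above the mean of all tested compounds plus 3 SD, set per campaign, cut at about 35% in these data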
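Measured by: Cy5 fluorescence, 0 and 60 min reads / Assay system: NS3 helicase fragment of HCV / Control set: low DMSO, high thioflavine S at 110 µM / Times: 1 h reaction at 25 °C, ATP-initiated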
UPR XBP1 act – activators of adaptive XBP1 UPR arm, primary screen, cell-based, CHO-XBP1 luciferase reporter, luminescence, uHTS | IRE1-XBP1 UPR activation; percent of tunicamycin response, DMSO as zero | activation, % at 20 µM | 330,000 tested, 0.33% active | AID 463104, 2010;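 active means versus positive control, 20 µM dose yields 30% or more activation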
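Material: CHO cell line with stable XBP1 luciferase reporter; schedule: 16-18 h cell attachment at 37 °C, then 6 h compound exposure; signal: glow luminescence from Steady-Glo reagent; medium: serum-containing F12 medium, 10% FBS; benchmarks: tunicamycin 10 µg/mL and vehicle-only wells; read-out: percent activation relative to tunicamycin reference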
p97 ATPase inh – inhibitors of human p97 ATPase, primary screen, biochemical; Transitional endoplasmic reticulum ATPase (Homo sapiens), P55072; recombinant p97 ATPase, Kinase-Glo ATP luminescence, 3 h; inhibition, % at 8 µM; 220,000 tested, 0.42% active; in the data active means inhibition above about 15%
Target sequence (P55072 whole entry, looked up): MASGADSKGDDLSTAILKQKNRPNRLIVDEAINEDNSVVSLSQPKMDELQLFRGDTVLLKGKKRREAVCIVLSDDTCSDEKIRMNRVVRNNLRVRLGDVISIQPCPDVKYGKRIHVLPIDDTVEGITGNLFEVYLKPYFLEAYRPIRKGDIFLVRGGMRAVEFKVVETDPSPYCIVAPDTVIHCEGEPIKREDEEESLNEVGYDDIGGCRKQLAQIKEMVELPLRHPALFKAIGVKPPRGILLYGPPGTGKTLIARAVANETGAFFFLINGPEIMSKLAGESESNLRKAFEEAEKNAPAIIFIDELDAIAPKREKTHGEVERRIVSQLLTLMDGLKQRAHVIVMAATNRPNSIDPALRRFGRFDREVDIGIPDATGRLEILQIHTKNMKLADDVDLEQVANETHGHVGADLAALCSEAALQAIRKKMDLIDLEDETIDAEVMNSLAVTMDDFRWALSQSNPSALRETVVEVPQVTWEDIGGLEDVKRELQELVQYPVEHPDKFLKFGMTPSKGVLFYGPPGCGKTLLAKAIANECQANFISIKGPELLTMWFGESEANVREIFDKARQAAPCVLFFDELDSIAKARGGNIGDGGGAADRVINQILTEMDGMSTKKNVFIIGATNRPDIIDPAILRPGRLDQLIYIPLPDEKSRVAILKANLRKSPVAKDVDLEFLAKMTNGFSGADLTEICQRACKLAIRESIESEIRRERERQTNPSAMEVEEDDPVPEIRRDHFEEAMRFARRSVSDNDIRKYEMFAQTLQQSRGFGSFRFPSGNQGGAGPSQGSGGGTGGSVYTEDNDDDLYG
CHOP confirm – retest of CHOP induction inhibitors, confirmation, cell-based. shares compounds with CHOP inh. CHO-CHOP promoter luciferase reporter, tunicamycin-induced, luminescence. inhibition, % at 10 µM. 2,100 tested, 45% active. AID 504437, 2011;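 active means mean of three repeat readings of reporter signal inhibition above a set limit, cut at about 70% in these data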
CHOP UPR conf – activators of apoptotic CHOP UPR arm, confirmation, cell-based, CHO-CHOP luciferase reporter, single concentration | shares compounds with CHOP UPR activ | CHO-CHOP cells, CHOP-luciferase reporter luminescence; percent of tunicamycin response, DMSO as zero | activation, % at 10 µM | 1,000 tested, 64% active | AID 463112, 2010; in the data active means activation above about 33%
XBP1 UPR conf – IRE1-XBP1 UPR arm activators, confirmation, cell-based, CHO-XBP1 luciferase reporter, luminescence, single concentration | shares compounds with UPR XBP1 act | activation, % at 20 µM | 1,000 tested, 63% active | AID 485299, 2010;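 active means reporter signal at least 30% of the positive control's activation in two or more of four replicate wells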
Large screens that a line does not name were inactive (follow-up assays come after a bar, where shown).

O=c1c2ccccc2nc(-c2ccco2)n1Cc1ccccc1	none
COc1cccc(C(=O)NCCNC(=O)c2ccco2)c1	none (no result: CHOP inh, p97 ATPase inh)
O=C(Nc1ccc(C(F)(F)F)cc1)c1cc(-c2cccnc2)nc2ccc(Br)cc12	CHOP UPR activ 123.7, CHOP inh 102.5, UPR XBP1 act 91.4 | CHOP confirm 92.9 | CHOP UPR conf 81.2 | XBP1 UPR conf 90.4
Cc1cccc(NC(=O)/C(C#N)=C/c2cn(CC(=O)NCc3ccco3)c3ccccc23)c1C	CHOP inh 108.8, UPR XBP1 act 57.4 | CHOP confirm 90.5 | XBP1 UPR conf 167.9
Oc1c(Br)cc(Br)cc1/C=N/n1c(-c2ccccc2)n[nH]c1=S	none (no result: CHOP inh, p97 ATPase inh)
Cc1ccc2nc(SCC(=O)Nc3cc(C(F)(F)F)ccc3N3CCOCC3)[nH]c2c1	UPR XBP1 act 35.4 (no result: CHOP inh) | CHOP confirm inactive | XBP1 UPR conf 39.7
O=C(NCCc1ccccc1)C1CCCN1S(=O)(=O)c1ccccc1 (centres undefined)	none
CCOc1ccc(N2C(=O)CC(SC(=NC)Nc3cccc(F)c3)C2=O)cc1 (centres undefined)	none
Cc1ccc(-c2[nH]ncc2/C=N/n2c(COc3ccccc3)nc3ccccc3c2=O)cc1	CHOP inh 99.1, UPR XBP1 act 36.8 | CHOP confirm 108.0 | XBP1 UPR conf 45.3
CC(C)=CCCC1(C)C=Cc2c(c(C)cc3c2[nH]c2cc(O)ccc23)O1 (centres undefined)	CHOP inh 104.2, UPR XBP1 act 62.8 (no result: M18AAP inhibitor, NS3 helicase inh, p97 ATPase inh) | CHOP confirm 118.7 | XBP1 UPR conf 66.6
CC(=O)c1cc(Cl)ccc1OCc1cccc(S(=O)(=O)N2CCOCC2)c1	none (no result: M18AAP inhibitor, CHOP inh, NS3 helicase inh, p97 ATPase inh)
Cc1cnc(NC(=O)c2cc3c(C)nn(Cc4ccccc4Cl)c3s2)s1	CHOP inh 104.0, UPR XBP1 act 43.2 | CHOP confirm inactive | XBP1 UPR conf 82.0
CC1CCc2cc(F)ccc2N1C(=O)CSc1nnc2c(n1)[nH]c1ccc(F)cc12 (centres undefined)	CHOP inh 100.9, UPR XBP1 act 66.9 | CHOP confirm 110.2 | XBP1 UPR conf 50.9
CCOC(=O)c1nnc(-c2ccccc2)nc1Oc1ccc(Cl)cc1	CHOP inh 105.9, UPR XBP1 act 72.1 | CHOP confirm inactive | XBP1 UPR conf 84.6
Cc1ccc(-n2ncc3c2CCCC3NC(=O)CCCN2CCCCC2=O)cc1C (centres undefined)	none (no result: CHOP inh, p97 ATPase inh)
O=C(Nc1ccncc1)c1cn(-c2ccccc2)nc1-c1cccs1	none
Cc1ccc(S(=O)(=O)N2CCN(C(=O)CSC(=S)N3CCCC3)CC2)c(C)c1	none (no result: M18AAP inhibitor, CHOP inh, NS3 helicase inh, p97 ATPase inh)
O=C(Nc1ccc(Cl)c([N+](=O)[O-])c1)c1ccc(NCCCN2CCOCC2)c([N+](=O)[O-])c1	CHOP inh 97.1, UPR XBP1 act 42.2 | CHOP confirm inactive | XBP1 UPR conf inactive
CN=C1SC(CC(=O)Nc2ccc(F)cc2F)C(=O)N1/N=C/c1ccc(OC(F)F)c(OC)c1 (centres undefined)	CHOP inh 98.3, UPR XBP1 act 201.1 | CHOP confirm 115.6 | XBP1 UPR conf inactive
